Tests used:
Format in all cases: ADME, organism-based
Mus musculus [1] = experiment: The biodistribution time for compound radioactivity after concomitant administration of [[131 I ]L-HML-NGA and compound in mice. It is expressed as percent injected dose per kidney after 30 minutes; conditions: in vivo, 0.5 h
Summary of the method: (§1)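 Six-week-old male ddY mice received an intravenous injection of a 1:1 mix of the 131I- and 125I-labelled galactosyl-neoglycoalbumin conjugates, each diluted to 90 µg/mL protein in 0.1 M PBS pH 6.0, at 9 µg radioiodinated NGA per mouse. Groups of five were killed at 5, 15 and 30 min, 1 and 3 h. Organs were excised, weighed and well-counted, giving %ID/organ (blood %ID/g) as mean (SD).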

Homo sapiens [2] = organism: Homo sapiens; experiment: The percent protein-bound radioactivity in NGAfractions following incubation of radioiodinated compound in human serum after 24 hours
Summary of the method: (§2)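 Conjugates were diluted to 0.5 mg/mL in 0.1 M PBS pH 6.0, and 20 µL was added to 230 µL of freshly prepared human serum. Samples were incubated at 37 °C and taken at 1, 3, 6 or 24 h. Protein-bound fraction (Rf 0) was separated from small metabolites (Rf 0.6-0.9) by paper chromatography in methanol-water 4:1. Protein-bound radioactivity was divided by the initial radiochemical purity. Values are mean (SD).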

[3] = Cumulative radioactivity exerted by compound in the urine at 24 hour postinjection of [131 I ]L-HML-NGA and compound; conditions: in vivo
Summary of the method: (§3)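 Mice received one i.v. co-injection of the dual-isotope NGA mixture, 9 µg of each radioiodinated protein, and were housed in metabolic cages for 24 h. Cumulative urine and feces were collected and counted. Values are % injected dose, mean (SD) of five animals, with a Student's paired t-test between the two co-administered conjugates.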

Mus musculus [4] = experiment: The biodistribution time for compound radioactivity after concomitant administration of [131 I ]L-HML-NGA and compound in mice. It is expressed as percent injected dose per liver after 30 minutes; conditions: in vivo, 0.5 h; summary of the method: as §1
Mus musculus [5] = experiment: The biodistribution time for compound radioactivity after concomitant administration of [[131 I ]L-HML-NGA and compound in mice. It is expressed as percent injected dose per kidney after 15 minutes; conditions: in vivo, 0.25 h; summary of the method: as §1
Mus musculus [6] = experiment: The biodistribution time for compound radioactivity after concomitant administration of [[131 I ]L-HML-NGA and compound in mice. It is expressed as percent injected dose per kidney after 1 hour; conditions: in vivo; summary of the method: as §1
Mus musculus [7] = experiment: The biodistribution time for compound radioactivity after concomitant administration of [131 I ]L-HML-NGA and [compound in mice. It is expressed as percent injected dose per stomach after 1 hour; conditions: in vivo; summary of the method: as §1
Mus musculus [8] = experiment: The biodistribution time for compound radioactivity after concomitant administration of [131 I ]L-HML-NGA and compound in mice. It is expressed as percent injected dose per gram of blood tissue after 30 minutes; conditions: in vivo, 0.5 h; summary of the method: as §1
Mus musculus [9] = experiment: The biodistribution time for compound radioactivity after concomitant administration of [131 I ]L-HML-NGA and compound in mice. It is expressed as percent injected dose per liver after 5 minutes; conditions: in vivo; summary of the method: as §1
Mus musculus [10] = experiment: The biodistribution time for compound radioactivity after concomitant administration of [131 I ]L-HML-NGA and compound in mice. It is expressed as percent injected dose per intestine after 30 minutes; conditions: in vivo, 0.5 h; summary of the method: as §1
Mus musculus [11] = experiment: The biodistribution time for compound radioactivity after concomitant administration of [131 I ]L-HML-NGA and compound in mice. It is expressed as percent injected dose per liver after 3 hours; conditions: in vivo; summary of the method: as §1
Mus musculus [12] = experiment: The biodistribution time for compound radioactivity after concomitant administration of [131 I ]L-HML-NGA and compound in mice. It is expressed as percent injected dose per stomach after 15 minutes; conditions: in vivo, 0.25 h; summary of the method: as §1
[13] = Cumulative radioactivity exerted by compound in the feces at 24 hour postinjection of [131 I ]L-HML-NGA and compound.; conditions: in vivo; summary of the method: as §3
Homo sapiens [14] = organism: Homo sapiens; experiment: The percent protein-bound radioactivity in NGAfractions following incubation of radioiodinated compound in human serum after 6 hours; conditions: in vitro; summary of the method: as §2
Mus musculus [15] = experiment: The biodistribution time for compound radioactivity after concomitant administration of [131 I ]L-HML-NGA and compound in mice. It is expressed as percent injected dose per neck after 1 hour; conditions: in vivo; summary of the method: as §1
Mus musculus [16] = experiment: The biodistribution time for compound radioactivity after concomitant administration of [131 I ]L-HML-NGA and compound in mice. It is expressed as percent injected dose per neck. Values are mean(SD) of five animals for each experiment after 3 hours; conditions: in vivo; summary of the method: as §1
Mus musculus [17] = experiment: The biodistribution time for compound radioactivity after concomitant administration of [[131 I ]L-HML-NGA and compound in mice. It is expressed as percent injected dose per kidney after 3 hours; conditions: in vivo; summary of the method: as §1
Mus musculus [18] = experiment: The biodistribution time for compound radioactivity after concomitant administration of [131 I ]L-HML-NGA and compound in mice. It is expressed as percent injected dose per gram of blood tissue after 5 minutes; conditions: in vivo; summary of the method: as §1
Mus musculus [19] = experiment: The biodistribution time for compound radioactivity after concomitant administration of [131 I ]L-HML-NGA and compound in mice. It is expressed as percent injected dose per neck after 30 minutes; conditions: in vivo, 0.5 h; summary of the method: as §1
Mus musculus [20] = experiment: The biodistribution time for compound radioactivity after concomitant administration of [131 I ]L-HML-NGA and compound in mice. It is expressed as percent injected dose per gram of blood tissue after 1 hour; conditions: in vivo; summary of the method: as §1
Mus musculus [21] = experiment: The biodistribution time for compound radioactivity after concomitant administration of [131 I ]L-HML-NGA and compound in mice. It is expressed as percent injected dose per intestine after 3 hours; conditions: in vivo; summary of the method: as §1
Mus musculus [22] = experiment: The biodistribution time for compound radioactivity after concomitant administration of [131 I ]L-HML-NGA and compound in mice. It is expressed as percent injected dose per gram of blood tissue after 15 minutes; conditions: in vivo, 0.25 h; summary of the method: as §1
Mus musculus [23] = experiment: The biodistribution time for compound radioactivity after concomitant administration of [131 I ]L-HML-NGA and compound in mice. It is expressed as percent injected dose per intestine after 15 minutes; conditions: in vivo, 0.25 h; summary of the method: as §1
Mus musculus [24] = experiment: The biodistribution time for compound radioactivity after concomitant administration of [131 I ]L-HML-NGA and compound in mice. It is expressed as percent injected dose per stomach after 5 minutes; conditions: in vivo; summary of the method: as §1
Mus musculus [25] = experiment: The biodistribution time for compound radioactivity after concomitant administration of [131 I ]L-HML-NGA and compound in mice. It is expressed as percent injected dose per stomach after 3 hours; conditions: in vivo; summary of the method: as §1
Homo sapiens [26] = organism: Homo sapiens; experiment: The percent protein-bound radioactivity in NGAfractions following incubation of radioiodinated compound in human serum after 1 hour; summary of the method: as §2
Mus musculus [27] = experiment: The biodistribution time for compound radioactivity after concomitant administration of [131 I ]L-HML-NGA and compound in mice. It is expressed as percent injected dose per gram of blood tissue after 3 hours; conditions: in vivo; summary of the method: as §1
Mus musculus [28] = experiment: The biodistribution time for compound radioactivity after concomitant administration of [131 I ]L-HML-NGA and compound in mice. It is expressed as percent injected dose per stomach after 30 minutes; conditions: in vivo, 0.5 h; summary of the method: as §1
Mus musculus [29] = experiment: The biodistribution time for compound radioactivity after concomitant administration of [131 I ]L-HML-NGA and compound in mice. It is expressed as percent injected dose per neck after 5 minutes; conditions: in vivo; summary of the method: as §1
Mus musculus [30] = experiment: The biodistribution time for compound radioactivity after concomitant administration of [131 I ]L-HML-NGA and compound in mice. It is expressed as percent injected dose per liver after 15 minutes; conditions: in vivo, 0.25 h; summary of the method: as §1
Mus musculus [31] = experiment: The biodistribution time for compound radioactivity after concomitant administration of [131 I ]L-HML-NGA and compound in mice. It is expressed as percent injected dose per intestine after 1 hour; conditions: in vivo; summary of the method: as §1
Mus musculus [32] = experiment: The biodistribution time for compound radioactivity after concomitant administration of [131 I ]L-HML-NGA and compound in mice. It is expressed as percent injected dose per liver after 1 hour; conditions: in vivo; summary of the method: as §1
Mus musculus [33] = experiment: The biodistribution time for compound radioactivity after concomitant administration of [[131 I ]L-HML-NGA and compound in mice. It is expressed as percent injected dose per kidney after 5 minutes; conditions: in vivo; summary of the method: as §1
Mus musculus [34] = experiment: The biodistribution time for compound radioactivity after concomitant administration of [131 I ]L-HML-NGA and compound in mice. It is expressed as percent injected dose per neck after 15 minutes; conditions: in vivo, 0.25 h; summary of the method: as §1
Homo sapiens [35] = organism: Homo sapiens; experiment: The percent protein-bound radioactivity in NGAfractions following incubation of radioiodinated compound in human serum after 3 hours; summary of the method: as §2
Mus musculus [36] = experiment: The biodistribution time for compound radioactivity after concomitant administration of [131 I ]L-HML-NGA and compound in mice. It is expressed as percent injected dose per intestine after 5 minutes; conditions: in vivo; summary of the method: as §1
Mus musculus [37] = experiment: The biodistribution time for compound radioactivity after concomitant administration of [131 I ]L-HML-NGA and compound in mice. It is expressed as percent injected dose per neck after 3 hours; conditions: in vivo; summary of the method: as §1

SMILES | Radioactivity (Mus musculus [1]) [%] | Radioactivity [3] [%] | Radioactivity (Mus musculus [4]) [%] | Radioactivity (Mus musculus [5]) [%] | Radioactivity (Mus musculus [6]) [%] | Radioactivity (Mus musculus [7]) [%] | Radioactivity (Mus musculus [8]) [%] | Radioactivity (Mus musculus [9]) [%] | Radioactivity (Mus musculus [10]) [%] | Radioactivity (Mus musculus [11]) [%] | Radioactivity (Mus musculus [12]) [%] | Radioactivity [13] [%] | Radioactivity (Mus musculus [15]) [%] | Radioactivity (Mus musculus [17]) [%] | Radioactivity (Mus musculus [18]) [%] | Radioactivity (Mus musculus [19]) [%] | Radioactivity (Mus musculus [20]) [%] | Radioactivity (Mus musculus [21]) [%] | Radioactivity (Mus musculus [22]) [%] | Radioactivity (Mus musculus [23]) [%] | further results
N=C(CCCSC1CC(=O)N(CCCC[C@H](NC(=O)CNC(=O)c2cccc([125I])c2)C(=O)O)C1=O)NC(=O)[C@@H](N)CCCCN (some centres undefined) | 4.64 | 78.26 | 18.1 | 4.38 | 1.04 | 0.42 | 1.7 | 93.67 | 4.79 | 3 | 0.5 | 4.03 | 0.07 | 0.22 | 1.17 | 0.19 | 0.73 | 4.96 | 2.76 | 2.26 | Radioactivity (Homo sapiens [2]): 97.85%; Radioactivity (Homo sapiens [14]): 99.5%; Radioactivity (Mus musculus [16]): 0.03%; Radioactivity (Mus musculus [24]): 0.24%; Radioactivity (Mus musculus [25]): 0.35%; Radioactivity (Homo sapiens [26]): 99.88%; Radioactivity (Mus musculus [27]): 0.41%; Radioactivity (Mus musculus [28]): 0.36%; Radioactivity (Mus musculus [29]): 0.11%; Radioactivity (Mus musculus [30]): 55.86%; Radioactivity (Mus musculus [31]): 5.17%; Radioactivity (Mus musculus [32]): 5.92%; Radioactivity (Mus musculus [33]): 0.33%; Radioactivity (Mus musculus [34]): 0.25%; Radioactivity (Homo sapiens [35]): 99.4%; Radioactivity (Mus musculus [36]): 0.43%
N[C@@H](CS)C(=O)SC1CC(=O)N(CCCCCNC(=O)CNC(=O)c2cccc([125I])c2)C1=O (some centres undefined) | 1.72 | 25.5 | 34.19 | 1.62 | 0.77 | 0.61 | 0.64 | 93.75 | 33.84 | 5.72 | 0.46 | 58.83 | 0.04 | 0.38 | 0.76 | 0.07 | 0.32 | 59.36 | 0.68 | 7.17 | Radioactivity (Homo sapiens [2]): 97.26%; Radioactivity (Homo sapiens [14]): 98.56%; Radioactivity (Mus musculus [24]): 0.24%; Radioactivity (Mus musculus [37]): 0.04%; Radioactivity (Mus musculus [25]): 1.48%; Radioactivity (Homo sapiens [26]): 100.07%; Radioactivity (Mus musculus [27]): 0.23%; Radioactivity (Mus musculus [28]): 0.54%; Radioactivity (Mus musculus [29]): 0.06%; Radioactivity (Mus musculus [30]): 77.12%; Radioactivity (Mus musculus [31]): 55.62%; Radioactivity (Mus musculus [32]): 10.12%; Radioactivity (Mus musculus [33]): 0.8%; Radioactivity (Mus musculus [34]): 0.06%; Radioactivity (Homo sapiens [35]): 99.12%; Radioactivity (Mus musculus [36]): 0.71%
N[C@@H](CS)C(=O)SC1CC(=O)N(CCCC[C@@H](NC(=O)CNC(=O)c2cccc([125I])c2)C(=O)O)C1=O (some centres undefined) | 1.73 | 39.1 | 27.49 | 2.97 | 0.72 | 1.4 | 1.11 | 93.14 | 21.6 | 3.62 | 0.65 | 40.97 | 0.11 | 0.34 | 1.15 | 0.18 | 0.54 | 40.82 | 1.78 | 5.11 | Radioactivity (Mus musculus [24]): 0.24%; Radioactivity (Mus musculus [37]): 0.04%; Radioactivity (Mus musculus [25]): 1.09%; Radioactivity (Mus musculus [27]): 0.34%; Radioactivity (Mus musculus [28]): 2%; Radioactivity (Mus musculus [29]): 0.15%; Radioactivity (Mus musculus [30]): 66.9%; Radioactivity (Mus musculus [31]): 34.28%; Radioactivity (Mus musculus [32]): 12.6%; Radioactivity (Mus musculus [33]): 1.26%; Radioactivity (Mus musculus [34]): 0.2%; Radioactivity (Mus musculus [36]): 1.14%
